Sampled rows, rich in hits. Any-hit rate of the full collection: about 1.9%.
Vif imaging: HIV Vif inhibition; HEK293T cells, Vif self-association by quenched fluorescence, imaging, 24 h; inhibition, % at 7.49 µM; 340,000 tested, 0.35% active; AID 602346; in the data active = inhibition above about 50%, passing the limit was not always enough
MsrA inh: inhibitors of bovine MsrA. 360,000 tested, 0.75% active. inhibition, % at 15.5 µM. purified bovine MsrA, absorbance read-out; in the data active = inhibition above about 4.5%
N-glyco inh: N-linked glycosylation inhibition. D54 ERlucT glycosylation luciferase reporter, 24 h; percent of 100 nM tunicamycin response. reporter increase, % at 12.5 µM. 360,000 tested, 0.23% active;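 active = mean luciferase reporter signal, scaled so untreated is 0 and the glycosylation-blocking control 100, at or above a set limit in every replicate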;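 also: luciferase carries N-glycosylation sites so blocking glycosylation raises the light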
UCH37 DUB inh: inhibitors of human deubiquitinating enzyme UCH37; 330,000 tested, 0.33% active; inhibition, % (concentration not given with the values); AID 588478; Q9Y5K5; purified proteasome/UCH37, Ub-AMC cleavage fluorescence;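 active = mean inhibition over replicate wells above about 20%, limit read from the data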
Target sequence (Q9Y5K5 whole entry, looked up): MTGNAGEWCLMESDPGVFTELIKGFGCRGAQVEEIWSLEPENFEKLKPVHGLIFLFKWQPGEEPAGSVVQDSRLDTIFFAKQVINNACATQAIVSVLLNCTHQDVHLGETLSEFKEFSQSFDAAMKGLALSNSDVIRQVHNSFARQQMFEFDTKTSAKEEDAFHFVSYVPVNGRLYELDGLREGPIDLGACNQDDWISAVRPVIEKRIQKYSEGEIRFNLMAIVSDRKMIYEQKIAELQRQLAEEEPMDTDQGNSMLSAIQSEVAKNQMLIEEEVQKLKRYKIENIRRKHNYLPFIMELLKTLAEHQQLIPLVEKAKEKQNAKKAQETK
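Reagent: Ub-AMC substrate; assay system: Proteasome-associated human UCH37 deubiquitinase; controls: no-proteasome and no-compound wells; read-out: % inhibition of Ub-AMC cleavage fluorescence; timing: 30 min preincubation with enzyme, 25 min cleavage at room temperature; signal: AMC fluorescence from Ub-AMC cleavage, excitation 355 nm, emission 460 nm; buffer or medium: Tris-HCl pH 7.4 plus ovalbumin, ATP-MgCl2, DTT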
aDG glyco act: alpha-DG glycosylation activation. Pro5-aDG cells, alpha-DG glycosylation AlphaScreen (IIH6); 0% Pro5, 100% B10-LARGE cell signal. activation, % at 10 µM. 360,000 tested, 0.22% active;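 active = activation of at least 8% versus controls, or a plate z-score of at least 8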;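 also: Pro5 are CHO cells carrying HIG-tagged alpha-DG that lacks glycosylation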
MsrA act: activates bovine MsrA enzyme; purified bovine MsrA, absorbance read-out; activation, % at 10.6 µM; 360,000 tested, 0.3% active; in the data active = activation above about 7.5%
MsrA activ conf: confirmation of bovine methionine sulfoxide reductase A activators | shares compounds with MsrA act | activation, % at 10.6 µM | purified bovine MsrA, absorbance read-out | 1,000 tested, 12% active; in the data active = activation above about 4%;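 also: enzyme coupled to thioredoxin and thioredoxin reductase with NADPH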
Large screens that a line does not name were inactive (follow-up assays come after a bar, where shown).

Cc1ccc(S(=O)(=O)ON=C2CCCc3ccccc32)cc1	none (no result: Vif imaging, MsrA inh, N-glyco inh, aDG glyco act, MsrA act)
C(=C\c1ccccc1)/CN1CCN(C(c2ccccc2)c2ccccc2)CC1	none
O=C(c1ccc(Cl)cc1Cl)N1CCC(c2nc3c(nnn3Cc3ccco3)c(=O)[nH]2)CC1	MsrA act 23 | MsrA activ conf inactive
Cc1ccc(N2C(=O)c3ccccc3C2=O)cc1	none
O=C(O)C1C2CC(C(Br)C2Br)C1C(=O)O (configuration not stated)	MsrA act 15 | MsrA activ conf inactive
Cc1ccc(Cn2cc(C=NNc3ccc([N+](=O)[O-])cn3)c3ccccc32)cc1	none (no result: Vif imaging, MsrA inh, N-glyco inh, aDG glyco act, MsrA act)
COc1ccc2c(c1)C(C)=CC(C)(C)N2S(=O)(=O)c1ccc(NC(C)=O)cc1	none (no result: UCH37 DUB inh)
Cc1cc(C)n(CCc2nc(-c3ccc(C(C)(C)C)cc3)cs2)n1	MsrA act 9.3 | MsrA activ conf inactive
COc1ccc(C=NNC(=O)c2cccc(C(=O)NN=Cc3ccc(OC)cc3)n2)cc1	none (no result: Vif imaging, MsrA inh, N-glyco inh, aDG glyco act, MsrA act)
CCOC(=O)Nc1oc2ccccc2c(=O)c1C	none
O=C(COC(=O)c1ccc([N+](=O)[O-])s1)NC(c1ccccc1)c1ccccc1	MsrA act 17 (no result: Vif imaging) | MsrA activ conf 6.0
CC1(C)Cc2cccc(Oc3ccc(S(=O)(=O)N4CCCCC4)cn3)c2O1	MsrA act 7.7 | MsrA activ conf inactive
Fc1ccc(C(c2ccc(F)cc2)N2CCN(C/C=C/c3ccccc3)CC2)cc1	MsrA act 8.4 | MsrA activ conf inactive
COc1ccc(C=Nn2c(C3CCCCC3)n[nH]c2=S)c(OC)c1	none (no result: Vif imaging, MsrA inh, N-glyco inh, aDG glyco act, MsrA act)
CCC(=O)Nc1ccc(C(C)=NNC(=O)c2c(-c3ccccc3Cl)noc2C)cc1	none (no result: Vif imaging, MsrA inh, N-glyco inh, aDG glyco act, MsrA act)
O=C(COC(=O)CCCNC(=O)c1ccc(Cl)cc1)NC1CC1	MsrA act 7.9 | MsrA activ conf inactive
Cc1c(NC(=O)C(C)N2C(=O)C3CCCCC3C2=O)c(=O)n(-c2ccccc2)n1C (configuration not stated)	MsrA act 10 | MsrA activ conf inactive
O=C1NC(=O)/C(=C/c2cccc3ccccc23)S1	none
N#CC(=NNc1ccc(Cl)cc1)C(=O)c1ccsc1	none (no result: Vif imaging, MsrA inh, N-glyco inh, aDG glyco act, MsrA act)
O=C(Cc1ccccc1)NC1(O)C(=O)c2ccccc2C1=O	none (no result: Vif imaging, UCH37 DUB inh)
COc1ccccc1OCC(=O)N/N=C/C=C/c1ccc([N+](=O)[O-])o1	N-glyco inh 58, MsrA act 10 (no result: UCH37 DUB inh) | MsrA activ conf inactive
Cc1cc(CN(C)C(=O)c2ccc(OC3CCN(CCc4ccccc4)CC3)cc2)on1	MsrA act 11 | MsrA activ conf inactive
CC(C)c1ccc(S(=O)(=O)/N=C2\C=C(NS(=O)(=O)c3ccccc3)C(=O)c3ccccc32)cc1	none
CCOc1ccc(C=NNC(=O)C2CC2)cc1OC	none (no result: Vif imaging, MsrA inh, N-glyco inh, aDG glyco act, MsrA act)
CCNC(=O)C1(C)CCCN(Cc2noc(-c3c(C)noc3C)n2)C1 (configuration not stated)	MsrA act 9.2 (no result: UCH37 DUB inh) | MsrA activ conf inactive
O=c1cc(N2CCC3(CC2)OCCO3)[nH]c(=O)n1C1CCCCC1	MsrA act 9.6 | MsrA activ conf inactive
COc1cccc(NC(=O)C2(C)CCN2C(=O)Cc2ccc(-c3ccccc3)cc2)c1 (configuration not stated)	none (no result: UCH37 DUB inh)
CN(C)c1ccc(C=c2c3cc(O)ccc3n3c2cc(-c2ccccc2)[n+]3C)cc1	MsrA act 17 (no result: UCH37 DUB inh) | MsrA activ conf 8.1
Cc1cc(C)n2nc(C(=O)NN=Cc3ccc(O)cc3)nc2n1	none (no result: Vif imaging, MsrA inh, N-glyco inh, aDG glyco act, MsrA act)
O=C(Nc1ccccn1)c1ccc2c(c1)S(=O)(=O)c1ccccc1C2=O	none
COc1ccc(-c2noc(CSc3nnc(-c4ccncc4)n3-c3ccc(F)cc3)n2)cc1OC	MsrA act 18 | MsrA activ conf inactive
COc1ccc(C=NNC(=O)CCC(=O)Nc2ccc(F)cc2)c(OC)c1	none (no result: Vif imaging, MsrA inh, N-glyco inh, aDG glyco act, MsrA act)
CCOc1ccccc1NC(=S)N1CCN(c2cccc(OC)c2)CC1	MsrA act 8.5 | MsrA activ conf inactive
COc1ccc(/C=N/Nc2nnc(C)n2N)cc1OC(C)=O	MsrA act 12 (no result: UCH37 DUB inh) | MsrA activ conf inactive
Cc1cccc(C)c1NC(=S)NN=Cc1ccc(C(=O)O)cc1	none (no result: Vif imaging, MsrA inh, N-glyco inh, aDG glyco act, MsrA act)
CC(C)C1C(=O)N(Cc2cn(CC3CCCCC3)nn2)CCS(=O)(=O)N1Cc1ccc(-c2ccc(F)nc2)cc1 (configuration not stated)	MsrA act 8.9 (no result: UCH37 DUB inh) | MsrA activ conf inactive
CC(C)(C)c1ccc(NC(=O)COC(=O)c2ccc([N+](=O)[O-])s2)cc1	MsrA act 10 | MsrA activ conf 4.3
Clc1ccccc1N=Nc1ccccn1	MsrA act 34 (no result: UCH37 DUB inh) | MsrA activ conf inactive
C=CCn1c(N)c(C(=O)OCC)sc1=S	none
COc1ccc(C2CC(c3cccs3)=NN2S(C)(=O)=O)cc1 (configuration not stated)	none
Cc1nnc(N/N=C/c2ccc(Br)cc2)n1N	MsrA act 34 (no result: UCH37 DUB inh) | MsrA activ conf inactive
O=[N+]([O-])c1cc(C=NO)ccc1N1CCCC1	none (no result: Vif imaging, MsrA inh, N-glyco inh, aDG glyco act, MsrA act)
CCCCCC(=O)NNC(=S)NC(=O)c1cccc([N+](=O)[O-])c1	MsrA act 8.9 | MsrA activ conf inactive
O=c1c2ccccc2nc(COc2ccccc2)n1N=Cc1cc([N+](=O)[O-])ccc1O	none (no result: Vif imaging, MsrA inh, N-glyco inh, aDG glyco act, MsrA act)
CCCC(=O)c1ccc(N2CCN(C(=O)c3ccccc3)CC2)c(F)c1	none
COc1cccc(NC(=O)CN(C)C(=O)CCNC(=O)c2ccccc2Cl)c1	MsrA act 8.0 | MsrA activ conf inactive
Cc1[nH][nH]c(=O)c1N=Nc1ccccc1Cl	none
CC(C)N(C(=O)CSc1ncnc2sc(-c3ccccc3)cc12)C(C)C	MsrA act 9.1 | MsrA activ conf inactive
CCOC(=O)c1sc(NC(=O)C(C)C)c(C#N)c1C	none
CC(=O)Nc1ccc(SC[C@H](Cc2ccccc2)N2CC[C@@H](O)CCC2=O)cc1	MsrA act 9.3 | MsrA activ conf inactive
CC(C)NCC(O)c1ccc(NS(C)(=O)=O)cc1 (configuration not stated)	MsrA act 7.8 | MsrA activ conf inactive
Cc1ccc(-c2ccc(/C=N/NC(=O)CN3CCCC3)o2)cc1Cl	MsrA act 8.8 (no result: UCH37 DUB inh) | MsrA activ conf inactive
O=C(CSc1ccccc1C(=O)O)NCc1ccccc1	MsrA act 8.1 | MsrA activ conf inactive
CCCNS(=O)(=O)c1ccc(OCC(=O)NCc2ccco2)cc1	MsrA act 16 | MsrA activ conf inactive
Cn1cc(/C=C/c2cc[n+](C)cc2)c2cc(Cl)ccc21	none (no result: Vif imaging)
NC(=S)Nc1ccc2c(c1)OCO2	MsrA act 15 | MsrA activ conf inactive
Cc1ccc(OCC(=O)N/N=C\c2c(C)[nH]n(-c3ccccc3)c2=O)c([N+](=O)[O-])c1	MsrA act 11 (no result: UCH37 DUB inh) | MsrA activ conf inactive
Cn1c(=O)c2ncn(CC(=O)NN=C/C=C/c3ccccc3)c2n(C)c1=O	none (no result: Vif imaging, MsrA inh, N-glyco inh, aDG glyco act, MsrA act)
Cc1cc(=O)[nH]c(SCC(=O)N2CCc3ccccc3C2)n1	MsrA act 9.5 | MsrA activ conf inactive
